According to ChEMBL document CHEMBL1138270, “Antimycobacterial activities of novel 1-(cyclopropyl/tert-butyl/4-fluorophenyl)-1,4-dihydro- 6-nitro-4-oxo-7-(substituted secondary amino)-1,8-naphthyridine-3-carboxylic acid” (J Med Chem, 2007):
In brackets after ≈: the same amount, converted by molar mass.

How the values were obtained:
Mus musculus [1] = test: Phototoxicity in Swiss Albino mouse assessed as ear erythema at 140 mg/kg, po after 24 hrs of irradiation; format: organism-based; parameters: dose 140 mg/kg, route oral; conditions: in vivo
Mus musculus [2] = test: Phototoxicity in Swiss Albino mouse assessed as ear erythema at 140 mg/kg, po after 48 hrs of irradiation; format: organism-based; parameters: dose 140 mg/kg, route oral; conditions: in vivo
Mus musculus [3] = test: Phototoxicity in Swiss Albino mouse assessed as ear erythema at 140 mg/kg, po after 72 hrs of irradiation; format: organism-based; parameters: dose 140 mg/kg, route oral; conditions: in vivo
[4] = Inhibition of Mycobacterium smegmatis DNA gyrase supercoiling activity; parameters: species or system Mycolicibacterium smegmatis
Summary of the method: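 Gyrase purified from M. smegmatis was preincubated with compound in DMSO (5% DMSO in reaction). 400 ng relaxed pUC18 was added in 35 mM Tris-HCl pH 7.5, 5 mM MgCl2, 25 mM K-glutamate, 2 mM spermidine, 2 mM ATP, BSA, tRNA and 5% glycerol, 1 h at 37 °C. Samples were heat-inactivated, run on 1% agarose in TAE, and ethidium-stained; IC50 was derived.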

Mus musculus [5] = test: Phototoxicity in Swiss Albino mouse assessed as ear erythema at 140 mg/kg, po after 4 hrs of irradiation; format: organism-based; parameters: dose 140 mg/kg, route oral; conditions: in vivo
Mus musculus [6] = test: Phototoxicity in UV light irradiated Swiss Albino mouse assessed as ear thickness at 140 mg/kg, po; format: organism-based; parameters: dose 140 mg/kg, route oral; conditions: in vivo
Summary of the method: (§1)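 Female Swiss albino mice (~2 months, 20-25 g) were fasted ≥18 h and given 140 mg/kg orally by gavage; controls received 0.5% Na-CMC vehicle at 10 mL/kg. UVA started right after dosing, 4 h (~18 J/cm2). Ear thickness was measured before dosing and at 4, ~24, 48, 72 and 96 h, reported as mean of left and right ears ± SEM.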

Mus musculus [7] = test: Phototoxicity in Swiss Albino mouse assessed as ear erythema at 140 mg/kg, po after 96 hrs of irradiation; format: organism-based; parameters: dose 140 mg/kg, route oral; conditions: in vivo
Vero = test: Cytotoxicity against Vero cells after 72 hrs by MTT assay; format: cell-based; conditions: Chlorocebus sabaeus
Summary of the method: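 Vero cells were exposed to serially diluted compound up to 62.5 µg/mL for 72 h. Viability was read by cellular conversion of MTT to formazan (CellTiter 96 non-radioactive proliferation assay), and IC50 was derived.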

Mus musculus [8] = test: Phototoxicity in Swiss Albino mouse assessed as ear thickness at 140 mg/kg, po after 4 hrs of irradiation; format: organism-based; parameters: dose 140 mg/kg, route oral; conditions: in vivo; summary of the method: as §1
Mus musculus [9] = test: Phototoxicity in UV light irradiated Swiss Albino mouse assessed ear erythema at 140 mg/kg, po; format: organism-based; parameters: dose 140 mg/kg, route oral; conditions: in vivo
Mus musculus [10] = test: Phototoxicity in Swiss Albino mouse assessed as ear thickness at 140 mg/kg, po after 96 hrs of irradiation; format: organism-based; parameters: dose 140 mg/kg, route oral; conditions: in vivo; summary of the method: as §1
Mus musculus [11] = test: Phototoxicity in Swiss Albino mouse assessed as ear thickness at 140 mg/kg, po after 48 hrs of irradiation; format: organism-based; parameters: dose 140 mg/kg, route oral; conditions: in vivo; summary of the method: as §1
Mus musculus [12] = test: Phototoxicity in Swiss Albino mouse assessed as ear thickness at 140 mg/kg, po after 72 hrs of irradiation; format: organism-based; parameters: dose 140 mg/kg, route oral; conditions: in vivo; summary of the method: as §1
Mus musculus [13] = test: Toxicity in C57BL/6 mouse at 500 mg/kg; format: organism-based; parameters: dose 500 mg/kg; conditions: in vivo
Summary of the method: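 Maximum tolerated dose study in female C57BL/6 mice: single escalating doses of 100, 300 and 500 mg/kg, 3 mice/dose.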

[14] = system: Mycolicibacterium smegmatis; test: Antimicrobial activity against Mycobacterium smegmatis by agar dilution method; format: functional
Summary of the method: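 Agar dilution against M. smegmatis ATCC 14468; MIC determined in duplicate.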

[15] = system: Mycobacterium tuberculosis; test: Antimycobacterial activity against Mycobacterium tuberculosis ATCC 35801 infected CD1 mouse assessed as spleen bacterial count at 50 mg/kg, ip after 35 days post infection; format: functional; conditions: route intraperitoneal
Summary of the method: (§2)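 CD-1 mice were infected intravenously via the caudal vein with about 10⁷ viable M. tuberculosis ATCC 35801. Intraperitoneal treatment began 10 days after inoculation and ran for 10 days. At 35 days post-infection, spleens and right lungs were homogenized, serially diluted 10-fold and plated on 7H10 agar at 37 °C in ambient air for 4 weeks. Counts were compared with vehicle-treated controls and given as log CFU ± SEM.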

[16] = system: Mycobacterium tuberculosis; test: Antimycobacterial activity against Mycobacterium tuberculosis ATCC 35801 infected CD1 mouse assessed as lung bacterial count at 50 mg/kg, ip after 35 days post infection; format: functional; conditions: route intraperitoneal; summary of the method: as §2
[17] = system: Mycobacterium tuberculosis; test: Antimycobacterial activity against Mycobacterium tuberculosis H37Rv by agar dilution method; format: functional
Summary of the method: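 MIC was determined by agar dilution, in duplicate.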

Mus musculus [18] = test: Phototoxicity in Swiss Albino mouse assessed as ear thickness at 140 mg/kg, po after 24 hrs of irradiation; format: organism-based; parameters: dose 140 mg/kg, route oral; conditions: in vivo; summary of the method: as §1
[19] = system: Mycobacterium tuberculosis; test: Antimycobacterial activity against Mycobacterium tuberculosis ATCC 35801 infected CD1 mouse assessed as spleen bacterial count at 25 mg/kg, ip after 35 days post infection; format: functional; conditions: route intraperitoneal; summary of the method: as §2
[20] = system: Mycobacterium tuberculosis; test: Antimycobacterial activity against Mycobacterium tuberculosis ATCC 35801 infected CD1 mouse assessed as lung bacterial count at 25 mg/kg, ip after 35 days post infection; format: functional; conditions: route intraperitoneal; summary of the method: as §2

Compound	Activity (Mus musculus [1])	Activity (Mus musculus [2])	Activity (Mus musculus [3])	IC50 [4] [µM]	Activity (Mus musculus [5])	Activity (Mus musculus [6]) [mm]	Activity (Mus musculus [7])	IC50 (Vero) [µM]	Activity (Mus musculus [8]) [mm]	Activity (Mus musculus [9])	Activity (Mus musculus [10]) [mm]	Activity (Mus musculus [11]) [mm]	Activity (Mus musculus [12]) [mm]	MIC [14] [µM]	MIC [17] [µM]	Activity (Mus musculus [18]) [mm]	other results
CC1(C)COCN1c1nc2c(cc1[N+](=O)[O-])c(=O)c(C(=O)O)cn2C(C)(C)C	Non-toxic	Toxic	Toxic	256	Non-toxic	0.24	Toxic	> 160	0.28	Non-toxic	0.3	0.29	0.3	3.99 (≈ 1.56 µg/mL)	0.1 (≈ 0.039 µg/mL)	0.26	Activity (Mus musculus [13]): Non-toxic; Log10 cfu [15]: 5.13; Log10 cfu [16]: 5.6
CC(C)(C)n1cc(C(=O)O)c(=O)c2cc([N+](=O)[O-])c(N3CCC4(CC3)OCCO4)nc21	–	–	–	92.5	–	–	–	144	–	–	–	–	–	3.61 (≈ 1.56 µg/mL)	0.9 (≈ 0.389 µg/mL)	–	–
O=C(O)c1cn(-c2ccc(F)cc2)c2nc(N3CCSCC3)c([N+](=O)[O-])cc2c1=O	Non-toxic	Non-toxic	Non-toxic	> 232	Non-toxic	0.25	Non-toxic	72.6	0.27	Non-toxic	0.29	0.26	0.29	1.81 (≈ 0.779 µg/mL)	0.44 (≈ 0.189 µg/mL)	0.26	–
CC(C)(C)n1cc(C(=O)O)c(=O)c2cc([N+](=O)[O-])c(N3CCSCC3)nc21	Non-toxic	Non-toxic	Non-toxic	102	Non-toxic	0.27	Non-toxic	79.6	0.28	Non-toxic	0.32	0.29	0.3	1.99 (≈ 0.781 µg/mL)	0.99 (≈ 0.389 µg/mL)	0.28	–
CN1CCN(c2nc3c(cc2[N+](=O)[O-])c(=O)c(C(=O)O)cn3-c2ccc(F)cc2)CC1c1ccccc1 (centres undefined)	–	–	–	99.3	–	–	–	124	–	–	–	–	–	3.09 (≈ 1.56 µg/mL)	0.77 (≈ 0.388 µg/mL)	–	–
COc1ccc(CC2C3=C(CCCC3)CCN2c2nc3c(cc2[N+](=O)[O-])c(=O)c(C(=O)O)cn3C2CC2)cc1 (centres undefined)	Non-toxic	–	Non-toxic	56.5	Non-toxic	0.33	Non-toxic	118	0.34	Non-toxic	0.33	0.38	0.36	1.47 (≈ 0.78 µg/mL)	5.89 (≈ 3.13 µg/mL)	0.34	–
CC1CN(c2nc3c(cc2[N+](=O)[O-])c(=O)c(C(=O)O)cn3-c2ccc(F)cc2)CC(C)O1 (centres undefined)	Non-toxic	Non-toxic	Non-toxic	226	Non-toxic	0.26	Non-toxic	141	0.25	Non-toxic	0.3	0.27	0.3	1.79 (≈ 0.792 µg/mL)	0.43 (≈ 0.19 µg/mL)	0.28	–
O=C(O)c1cn2c(n1)CN(c1nc3c(cc1[N+](=O)[O-])c(=O)c(C(=O)O)cn3-c1ccc(F)cc1)CC2	Toxic	Non-toxic	Non-toxic	> 202	Toxic	0.27	Non-toxic	> 126	0.32	Non-toxic	0.33	0.32	0.33	1.58 (≈ 0.781 µg/mL)	0.38 (≈ 0.188 µg/mL)	0.33	–
O=C(O)c1cn(C2CC2)c2cc(N3CCNCC3)c(F)cc2c1=O [CIPROFLOXACIN]	–	–	–	15.1	–	–	–	–	–	–	–	–	–	–	–	–	–
COc1c(N2CCNC(C)C2)c(F)cc2c(=O)c(C(=O)O)cn(C3CC3)c12 (centres undefined) [GATIFLOXACIN]	–	–	–	–	–	–	–	> 155	–	–	–	–	–	2.08 (≈ 0.781 µg/mL)	1.04 (≈ 0.39 µg/mL)	–	Log10 cfu [15]: 6.92; Log10 cfu [16]: 6.02
NNC(=O)c1ccncc1 [ISONIAZID]	–	–	–	–	–	–	–	> 456	–	–	–	–	–	45.6 (≈ 6.25 µg/mL)	0.36 (≈ 0.0494 µg/mL)	–	Log10 cfu [19]: 4.71; Log10 cfu [20]: 5.86
CCn1cc(C(=O)O)c(=O)c2cc(F)c(N3CCNC(C)C3)c(F)c21 (centres undefined) [LOMEFLOXACIN]	Toxic	Toxic	Toxic	–	Toxic	0.31	Toxic	–	0.4	Toxic	0.6	0.53	0.64	–	–	0.48	–
